The record followed here is ChEMBL document CHEMBL1133013, “Structure-activity relationships and pharmacokinetic analysis for a series of potent, systemically available biphenylsulfonamide matrix metalloproteinase inhibitors” (J Med Chem, 2000).

For series [1], the target named is Collagenase 3 (Homo sapiens, UniProt P45452).
For series [2], the target named is T1, Matrilysin (Homo sapiens, UniProt P09237).
T1 sequence (P09237 whole entry): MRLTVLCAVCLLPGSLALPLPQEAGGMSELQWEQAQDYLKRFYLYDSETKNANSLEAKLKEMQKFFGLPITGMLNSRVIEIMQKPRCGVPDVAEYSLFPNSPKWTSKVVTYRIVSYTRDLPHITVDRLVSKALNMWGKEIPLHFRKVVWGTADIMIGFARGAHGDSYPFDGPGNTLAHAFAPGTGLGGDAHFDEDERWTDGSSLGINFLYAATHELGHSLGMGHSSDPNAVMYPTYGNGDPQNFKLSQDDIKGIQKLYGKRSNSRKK
Put plainly: In vitro inhibition of matrix metalloprotease-7 (MMP-7).

Series [3] is described as follows: AUC in rats following a single 5 mg/kg oral cassette gavage dose. More on the design: dose 5 mg/kg, route oral. The format is ADME, organism-based. The note with it: rat, plasma, read-out: AUC 0-tldc. The method, boiled down: (§1)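 Cassette of 5–7 compounds given together as one oral gavage, 5 mg/kg per compound, methyl cellulose suspension, 3 fasted male Wistar rats (80-90 days old). Heparinized plasma taken by jugular cannula predose to 48 h. LC-MS/MS with LLOQ 10 ng/mL. Noncompartmental analysis of individual rats: Cmax/tmax as observed, t1/2 = 0.693/λz, trapezoidal AUC(0-tldc) extrapolated to infinity.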

The target in series [4] is 72 kDa type IV collagenase (Homo sapiens, UniProt P08253). In words: In vitro inhibition of matrix metalloprotease-2 (MMP-2).
Sequence of 72 kDa type IV collagenase (P08253 whole entry): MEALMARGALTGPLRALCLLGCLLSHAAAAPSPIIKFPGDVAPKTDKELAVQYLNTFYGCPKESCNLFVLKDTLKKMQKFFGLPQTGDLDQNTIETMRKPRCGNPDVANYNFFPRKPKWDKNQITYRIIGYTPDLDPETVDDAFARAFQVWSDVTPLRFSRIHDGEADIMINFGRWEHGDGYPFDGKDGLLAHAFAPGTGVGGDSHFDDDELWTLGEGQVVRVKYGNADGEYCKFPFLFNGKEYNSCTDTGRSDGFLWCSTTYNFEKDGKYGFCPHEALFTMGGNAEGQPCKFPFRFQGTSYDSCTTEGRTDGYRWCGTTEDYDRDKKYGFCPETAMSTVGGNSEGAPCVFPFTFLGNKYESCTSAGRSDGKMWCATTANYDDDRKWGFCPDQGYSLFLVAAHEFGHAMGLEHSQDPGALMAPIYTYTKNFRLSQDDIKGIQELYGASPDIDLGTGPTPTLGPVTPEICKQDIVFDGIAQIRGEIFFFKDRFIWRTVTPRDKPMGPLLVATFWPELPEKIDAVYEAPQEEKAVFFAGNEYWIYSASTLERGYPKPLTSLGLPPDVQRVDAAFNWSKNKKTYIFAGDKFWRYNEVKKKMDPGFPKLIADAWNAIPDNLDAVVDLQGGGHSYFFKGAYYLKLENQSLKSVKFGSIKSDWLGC
Series [5] can be described thus: Cmax in rat plasma after single 5 mg/kg oral cassette gavage dose. The format is ADME, organism-based. More on the design: dose 5 mg/kg, route oral. The method, boiled down:
as §1

In series [6] the target is T2, Interstitial collagenase (Homo sapiens, UniProt P03956).
T2 sequence (P03956 whole entry): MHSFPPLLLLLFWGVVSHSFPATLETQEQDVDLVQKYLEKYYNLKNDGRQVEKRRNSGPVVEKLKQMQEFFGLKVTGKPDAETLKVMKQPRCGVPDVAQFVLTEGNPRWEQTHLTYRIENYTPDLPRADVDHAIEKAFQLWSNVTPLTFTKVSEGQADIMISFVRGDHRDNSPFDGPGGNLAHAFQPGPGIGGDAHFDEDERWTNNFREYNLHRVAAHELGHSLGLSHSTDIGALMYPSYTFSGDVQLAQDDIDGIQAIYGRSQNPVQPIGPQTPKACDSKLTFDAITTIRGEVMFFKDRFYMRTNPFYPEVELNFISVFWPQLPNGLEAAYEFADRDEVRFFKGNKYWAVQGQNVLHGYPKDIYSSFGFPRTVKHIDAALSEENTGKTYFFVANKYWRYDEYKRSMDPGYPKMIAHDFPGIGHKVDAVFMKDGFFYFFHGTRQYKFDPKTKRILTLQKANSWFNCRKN
In words: In vitro inhibition of human recombinant matrix metalloprotease-1 (MMP-1).

Series [7] can be described thus: Concentration in rat plasma 24 hours after single 5 mg/kg oral cassette gavage dose. The format is ADME, organism-based. More on the design: dose 5 mg/kg, route oral. Particulars: read-out: C24.
A short description of series [8]: Time to maximal concentration (tmax) in rats following a single 5 mg/kg oral cassette gavage dose. It is filed as ADME, organism-based. More on the design: dose 5 mg/kg, route oral. Particulars: rat, in vivo. The method, boiled down: as §1
In series [9] the target is Matrix metalloproteinase-9 (Homo sapiens, UniProt P14780). Put plainly: In vitro inhibition of matrix metalloprotease-9 (MMP-9).
Sequence of Matrix metalloproteinase-9 (P14780 whole entry): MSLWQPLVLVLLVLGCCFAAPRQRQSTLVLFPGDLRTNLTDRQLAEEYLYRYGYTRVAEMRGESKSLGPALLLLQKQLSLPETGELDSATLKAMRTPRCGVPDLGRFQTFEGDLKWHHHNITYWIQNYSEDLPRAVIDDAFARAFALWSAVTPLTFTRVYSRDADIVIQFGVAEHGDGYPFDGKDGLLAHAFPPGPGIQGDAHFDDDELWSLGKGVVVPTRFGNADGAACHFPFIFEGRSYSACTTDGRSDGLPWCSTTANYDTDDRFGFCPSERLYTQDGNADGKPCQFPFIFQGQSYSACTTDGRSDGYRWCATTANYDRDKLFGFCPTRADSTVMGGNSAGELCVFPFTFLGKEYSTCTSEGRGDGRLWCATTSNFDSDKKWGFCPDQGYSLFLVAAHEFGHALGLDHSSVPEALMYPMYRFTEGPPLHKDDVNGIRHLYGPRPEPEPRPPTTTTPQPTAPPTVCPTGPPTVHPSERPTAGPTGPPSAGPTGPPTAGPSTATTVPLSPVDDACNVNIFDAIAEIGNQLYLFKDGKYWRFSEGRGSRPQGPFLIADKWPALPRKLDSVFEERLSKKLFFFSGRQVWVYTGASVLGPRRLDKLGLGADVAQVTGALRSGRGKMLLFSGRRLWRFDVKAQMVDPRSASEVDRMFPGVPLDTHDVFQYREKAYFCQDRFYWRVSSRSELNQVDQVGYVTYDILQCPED
Series [10] addresses Stromelysin-1 (Homo sapiens, UniProt P08254). In words: In vitro inhibition of recombinant human matrix metalloprotease-3 (MMP-3).
Series [11] in a line: Half life (t1/2) in rats following a single 5 mg/kg oral cassette gavage dose. It is filed as ADME, organism-based. Particulars: rat, in vivo. More on the design: dose 5 mg/kg, route oral. The method, boiled down: as §1
Series [12] is described as follows: Pharmacokinetic parameters in rats following a single 5 mg/kg oral cassette gavage dose. The note with it: rat, in vivo, read-out: AUC 0-infinity. It is filed as ADME, organism-based. More on the design: dose 5 mg/kg, route oral. A digest of the protocol:
as §1

Sequence of Stromelysin-1 (P08254 whole entry): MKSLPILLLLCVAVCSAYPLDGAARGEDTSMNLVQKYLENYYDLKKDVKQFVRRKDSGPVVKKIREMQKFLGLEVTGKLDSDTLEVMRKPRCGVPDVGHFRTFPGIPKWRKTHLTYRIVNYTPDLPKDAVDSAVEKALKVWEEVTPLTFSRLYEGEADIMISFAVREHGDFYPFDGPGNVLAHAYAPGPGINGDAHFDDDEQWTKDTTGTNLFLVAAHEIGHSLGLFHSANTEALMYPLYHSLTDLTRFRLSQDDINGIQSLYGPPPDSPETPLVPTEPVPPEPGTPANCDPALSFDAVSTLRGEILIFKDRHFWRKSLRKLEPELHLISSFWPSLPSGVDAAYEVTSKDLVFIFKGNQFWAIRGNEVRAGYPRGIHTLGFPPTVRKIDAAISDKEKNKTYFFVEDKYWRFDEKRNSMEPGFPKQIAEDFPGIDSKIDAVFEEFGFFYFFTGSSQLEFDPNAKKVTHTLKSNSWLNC

By IC50 is commonly meant the point on the concentration scale where inhibition reaches its midpoint. Broadly, the AUC is the area under the concentration-time curve, a measure of exposure. As usually defined, the Cmax is the maximum level reached in the sampled fluid or tissue. What is called Tmax is the time from dosing to the highest level. By half-life is commonly meant the time needed for the level to fall by half in the phase considered. As to `O=C(O)C(CCSCc1ccccc1)NS(=O)(=O)c1ccc(-c2ccc(Br)cc2)cc1` (centres undefined), the IC50 in series [1] is 0.036 µM; in [2], 36 µM; in series [4] it was 0.007 µM; in [6], 56 µM; in [9], 10 µM; in series [10] it was 0.022 µM. Further, the AUC in series [3] was 119 µg·h/mL; in series [12] it was 132 µg·h/mL. The peak level in series [5] (Cmax) was 11600 ng/mL. Moreover, in series [7], the concentration at 24 h is 1530 ng/mL. Moreover, in [8], the time to peak (Tmax) is 1.33 h. The half-life in series [11] is 12.5 h.

`CC(C)[C@H](NS(=O)(=O)c1ccc(-c2ccccc2)cc1)C(=O)O`: the IC50 in [1] stood at 0.062 µM; in series [2], 71 µM; in series [4], 0.04 µM; in series [6], 5.4 µM; in series [9], 26 µM; in series [10], 0.038 µM. For the same compound, the AUC in series [3] worked out at 12.1 µg·h/mL; in [12], 3.6 µg·h/mL. The concentration in series [5] peaked (Cmax) at 5180 ng/mL. The concentration at 24 h in [7] is 39 ng/mL. Besides, the Tmax in [8] was found to be 0.5 h. This compound also gave a half-life in series [11] of 3.35 h.

Regarding `CC(C)[C@H](NS(=O)(=O)c1ccc(-c2ccc(F)cc2)cc1)C(=O)O`, the 50% inhibitory concentration (IC50) in series [1] came to 0.043 µM; in [2], 4.8 µM; in [4], 0.039 µM; in [6] it was 4.2 µM; in [9] it was 64 µM; in [10] it was 0.01 µM. In addition, the area under the curve (AUC) was 670 µg·h/mL in series [3] and 1020 µg·h/mL in series [12]. In series [5], this compound registered a Cmax of 18700 ng/mL. Moreover, the concentration at 24 h in [7] was 11300 ng/mL. The Tmax in series [8] came to 2.75 h. The half-life in [11] was 45.5 h.

Turning to `CC(C)[C@H](NS(=O)(=O)c1ccc(-c2ccc(C#N)cc2)cc1)C(=O)O`, the IC50 in series [1] was 0.037 µM; in [2], 7 µM; in series [4], 0.033 µM; in series [6] it was 18 µM; in series [9], 59 µM; in series [10], 0.006 µM. Further, the area under the curve (AUC) in series [3] is 289 µg·h/mL; in [12], 363 µg·h/mL. Moreover, the peak level in series [5] (Cmax) was 17100 ng/mL. In addition, the concentration at 24 h in series [7] came out at 5480 ng/mL. In addition, the time of peak concentration (Tmax) in series [8] came out at 2.67 h. The same compound gave a half-life in series [11] of 12.5 h.

As to `CC(C)[C@H](NS(=O)(=O)c1ccc(-c2ccc(Br)cc2F)cc1)C(=O)O`, the concentration for half-maximal inhibition (IC50) in series [1] worked out at 0.007 µM; in [2] it was 2.1 µM; in [4] it was 0.005 µM; in [6], 3.6 µM; in [9], 4.9 µM; in series [10], 0.016 µM. Besides, the AUC is 1360 µg·h/mL in [3] and 4040 µg·h/mL in [12]. The compound also registered a Cmax in [5] of 28500 ng/mL. Further, the concentration at 24 h in series [7] stood at 21300 ng/mL. Moreover, the time of peak concentration (Tmax) in [8] worked out at 1.88 h. In series [11], the half-life is 117 h.

With `CC(C)[C@H](NS(=O)(=O)c1ccc(-c2ccc(Cl)cc2)cc1)C(=O)O`, the IC50 in series [1] stood at 0.048 µM; in series [2], 7.5 µM; in [4] it was 0.011 µM; in series [6], 6.5 µM; in series [9], 16 µM; in series [10], 0.009 µM. Besides, the area under the curve (AUC) in series [3] worked out at 170 µg·h/mL; in series [12] it was 427 µg·h/mL. In addition, the peak concentration (Cmax) in [5] worked out at 8860 ng/mL. The concentration at 24 h in series [7] stood at 4020 ng/mL. Moreover, in [8], the Tmax was found to be 0.5 h. In addition, the half-life in series [11] is 34.1 h.

With `Cc1ccc(-c2ccc(S(=O)(=O)N[C@H](C(=O)O)C(C)C)cc2)cc1`, the concentration for half-maximal inhibition (IC50) in series [1] was determined as 0.011 µM; in series [2] it was 4.5 µM; in series [4] it was 0.002 µM; in series [6] it was 2.2 µM; in series [9] it was 3.9 µM; in series [10], 0.003 µM. Also, the area under the curve (AUC) in series [3] came to 2.25 µg·h/mL; in [12] it was 2.37 µg·h/mL. This compound displayed a maximum concentration (Cmax) in [5] of 3070 ng/mL. Besides, the concentration at 24 h in series [7] is less than 10 ng/mL. The time to peak (Tmax) in series [8] was found to be 0.5 h. Besides, the half-life in [11] is 0.403 h.
